Assays:
[1] = molecular target: Wee1-like protein kinase (Homo sapiens) (UniProt P30291); assay: Inhibition of Wee1 Lys2 labeling site in human A-375 cells at 0.5 uM by KiNativ Profiling analysis relative to control; format: cell-based
[2] = Inhibition of p70S6K ATP Loop labeling site harbouring DLKPENIMLNHQGHVK in human A-375 cells at 0.05 uM by KiNativ Profiling analysis relative to control; settings: condition cancer
[3] = molecular target: Interleukin-1 receptor-associated kinase 1 (Homo sapiens) (UniProt P51617); assay: Inhibition of IRAK1 Lys2 labeling site in human A-375 cells at 0.05 uM by KiNativ Profiling analysis relative to control; format: cell-based
[4] = molecular target: Serine/threonine-protein kinase Nek7 (Homo sapiens) (UniProt Q8TDX7); assay: Inhibition of NEK7 ACT labeling site in human A-375 cells at 0.05 uM by KiNativ Profiling analysis relative to control; format: cell-based
[5] = molecular target: Serine/threonine-protein kinase 38 (Homo sapiens) (UniProt Q15208); assay: Inhibition of NDR1 Lys2 labeling site in human A-375 cells at 0.05 uM by KiNativ Profiling analysis relative to control; format: cell-based
[6] = molecular target: Mitogen-activated protein kinase 9 (Homo sapiens, UniProt P45984); assay: Inhibition of JNK2 Lys2 labeling site in human A-375 cells at 0.5 uM by KiNativ Profiling analysis relative to control; format: cell-based
[7] = molecular target: T1, Mixed lineage kinase domain-like protein (Homo sapiens) (UniProt Q8NB16); assay: Inhibition of MLKL Lys1 labeling site in human A-375 cells at 0.5 uM by KiNativ Profiling analysis relative to control; format: cell-based
T1 sequence (whole entry): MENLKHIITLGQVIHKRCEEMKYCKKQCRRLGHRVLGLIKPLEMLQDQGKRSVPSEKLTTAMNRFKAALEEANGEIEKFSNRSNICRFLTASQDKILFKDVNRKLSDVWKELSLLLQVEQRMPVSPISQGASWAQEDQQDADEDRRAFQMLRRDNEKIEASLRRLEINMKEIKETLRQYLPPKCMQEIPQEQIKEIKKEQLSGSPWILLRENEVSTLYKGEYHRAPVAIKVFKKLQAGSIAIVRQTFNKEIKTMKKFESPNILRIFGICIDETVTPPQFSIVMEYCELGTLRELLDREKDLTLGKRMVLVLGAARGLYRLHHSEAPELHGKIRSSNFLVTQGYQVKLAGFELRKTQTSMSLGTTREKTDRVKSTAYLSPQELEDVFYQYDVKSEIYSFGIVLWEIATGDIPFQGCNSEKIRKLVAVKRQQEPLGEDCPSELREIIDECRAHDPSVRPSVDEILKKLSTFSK

[8] = molecular target: Serine/threonine-protein kinase WNK4 (Homo sapiens) (UniProt Q96J92); assay: Inhibition of Wnk4 Lys2 labeling site in human A-375 cells at 0.05 uM by KiNativ Profiling analysis relative to control; format: cell-based
[9] = molecular target: 5'-AMP-activated protein kinase catalytic subunit alpha-1 (Homo sapiens) (UniProt Q13131); assay: Inhibition of AMPKa1 ATP Loop labeling site in human A-375 cells at 0.05 uM by KiNativ Profiling analysis relative to control; format: cell-based
[10] = molecular target: Cyclin-dependent kinase 11B (Homo sapiens) (UniProt P21127); assay: Inhibition of CDK11 Lys2 labeling site in human A-375 cells at 0.05 uM by KiNativ Profiling analysis relative to control; format: cell-based
[11] = molecular target: Mitogen-activated protein kinase 7 (Homo sapiens) (UniProt Q13164); assay: Inhibition of Erk5 Lys2 labeling site in human A-375 cells at 5 uM by KiNativ Profiling analysis relative to control; format: cell-based
Summary of the method: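 Live A375 melanoma cells were treated with compound at 0.5 or 5 μM, then lysed. Lysates were labeled with a lysine-reactive ATP or ADP-biotin probe. The read-out was protection of each kinase probe-labeling site from labeling, relative to control.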

[12] = molecular target: Serine/threonine-protein kinase 10 (Homo sapiens) (UniProt O94804); assay: Inhibition of LOK Lys1 labeling site harbouring ETGALAAAKVIETK in human A-375 cells at 0.05 uM by KiNativ Profiling analysis relative to control; format: cell-based
[13] = Inhibition of KHS1 Lys2 labeling site in human A-375 cells at 0.5 uM by KiNativ Profiling analysis relative to control; settings: condition cancer
[14] = molecular target: Dual specificity mitogen-activated protein kinase kinase 1 (Homo sapiens) (UniProt Q02750); assay: Inhibition of MAP2K1 Lys2 labeling site harbouring IMHRDVKPSNILVNSR in human A-375 cells at 0.5 uM by KiNativ Profiling analysis relative to control; format: cell-based
[15] = molecular target: Serine/threonine-protein kinase 26 (Homo sapiens) (UniProt Q9P289); assay: Inhibition of MST4 Lys2 labeling site in human A-375 cells at 5 uM by KiNativ Profiling analysis relative to control; format: cell-based
[16] = molecular target: Misshapen-like kinase 1 (Homo sapiens) (UniProt Q8N4C8); assay: Inhibition of ZC3 Lys2 labeling site in human Huh-7 cell lysate at 1 uM by KiNativ Profiling analysis relative to control; format: subcellular
Sequence of Misshapen-like kinase 1 (Homo sapiens) (Q8N4C8 whole entry, looked up): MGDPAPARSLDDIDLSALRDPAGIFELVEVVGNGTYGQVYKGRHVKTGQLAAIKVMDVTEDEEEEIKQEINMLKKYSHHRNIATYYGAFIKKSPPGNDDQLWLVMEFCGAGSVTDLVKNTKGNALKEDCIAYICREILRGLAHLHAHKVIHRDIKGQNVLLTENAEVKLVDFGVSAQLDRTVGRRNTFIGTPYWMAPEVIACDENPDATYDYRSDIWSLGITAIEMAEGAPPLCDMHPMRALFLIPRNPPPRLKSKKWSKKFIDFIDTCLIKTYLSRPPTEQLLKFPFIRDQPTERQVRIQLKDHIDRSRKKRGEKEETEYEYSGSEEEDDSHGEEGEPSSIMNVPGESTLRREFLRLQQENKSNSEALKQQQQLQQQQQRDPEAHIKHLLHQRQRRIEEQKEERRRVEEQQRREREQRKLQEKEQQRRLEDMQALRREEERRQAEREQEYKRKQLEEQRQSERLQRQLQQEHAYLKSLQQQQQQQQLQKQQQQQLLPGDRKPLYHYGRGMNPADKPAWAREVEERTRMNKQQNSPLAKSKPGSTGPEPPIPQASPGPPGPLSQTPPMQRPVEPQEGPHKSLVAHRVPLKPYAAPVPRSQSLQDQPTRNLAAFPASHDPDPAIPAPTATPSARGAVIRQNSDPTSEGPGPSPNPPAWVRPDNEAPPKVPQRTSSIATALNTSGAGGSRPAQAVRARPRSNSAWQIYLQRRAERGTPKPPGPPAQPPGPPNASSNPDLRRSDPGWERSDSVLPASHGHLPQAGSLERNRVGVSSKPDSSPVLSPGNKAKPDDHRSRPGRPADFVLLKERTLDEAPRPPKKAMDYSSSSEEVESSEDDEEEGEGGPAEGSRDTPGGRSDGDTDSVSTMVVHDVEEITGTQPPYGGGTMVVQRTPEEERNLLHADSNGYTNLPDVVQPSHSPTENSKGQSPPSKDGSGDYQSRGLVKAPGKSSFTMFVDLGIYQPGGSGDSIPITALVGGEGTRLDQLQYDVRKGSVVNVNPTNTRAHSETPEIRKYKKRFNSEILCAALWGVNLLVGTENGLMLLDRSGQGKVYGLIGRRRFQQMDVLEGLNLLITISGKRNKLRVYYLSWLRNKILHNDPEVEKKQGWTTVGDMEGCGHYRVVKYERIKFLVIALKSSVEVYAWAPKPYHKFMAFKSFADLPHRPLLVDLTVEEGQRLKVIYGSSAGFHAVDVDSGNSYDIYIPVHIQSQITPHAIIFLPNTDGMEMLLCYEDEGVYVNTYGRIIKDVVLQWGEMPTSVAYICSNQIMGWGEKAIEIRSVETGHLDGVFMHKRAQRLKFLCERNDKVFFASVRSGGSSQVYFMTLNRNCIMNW

Sequence of Serine/threonine-protein kinase WNK4 (Homo sapiens) (Q96J92 whole entry): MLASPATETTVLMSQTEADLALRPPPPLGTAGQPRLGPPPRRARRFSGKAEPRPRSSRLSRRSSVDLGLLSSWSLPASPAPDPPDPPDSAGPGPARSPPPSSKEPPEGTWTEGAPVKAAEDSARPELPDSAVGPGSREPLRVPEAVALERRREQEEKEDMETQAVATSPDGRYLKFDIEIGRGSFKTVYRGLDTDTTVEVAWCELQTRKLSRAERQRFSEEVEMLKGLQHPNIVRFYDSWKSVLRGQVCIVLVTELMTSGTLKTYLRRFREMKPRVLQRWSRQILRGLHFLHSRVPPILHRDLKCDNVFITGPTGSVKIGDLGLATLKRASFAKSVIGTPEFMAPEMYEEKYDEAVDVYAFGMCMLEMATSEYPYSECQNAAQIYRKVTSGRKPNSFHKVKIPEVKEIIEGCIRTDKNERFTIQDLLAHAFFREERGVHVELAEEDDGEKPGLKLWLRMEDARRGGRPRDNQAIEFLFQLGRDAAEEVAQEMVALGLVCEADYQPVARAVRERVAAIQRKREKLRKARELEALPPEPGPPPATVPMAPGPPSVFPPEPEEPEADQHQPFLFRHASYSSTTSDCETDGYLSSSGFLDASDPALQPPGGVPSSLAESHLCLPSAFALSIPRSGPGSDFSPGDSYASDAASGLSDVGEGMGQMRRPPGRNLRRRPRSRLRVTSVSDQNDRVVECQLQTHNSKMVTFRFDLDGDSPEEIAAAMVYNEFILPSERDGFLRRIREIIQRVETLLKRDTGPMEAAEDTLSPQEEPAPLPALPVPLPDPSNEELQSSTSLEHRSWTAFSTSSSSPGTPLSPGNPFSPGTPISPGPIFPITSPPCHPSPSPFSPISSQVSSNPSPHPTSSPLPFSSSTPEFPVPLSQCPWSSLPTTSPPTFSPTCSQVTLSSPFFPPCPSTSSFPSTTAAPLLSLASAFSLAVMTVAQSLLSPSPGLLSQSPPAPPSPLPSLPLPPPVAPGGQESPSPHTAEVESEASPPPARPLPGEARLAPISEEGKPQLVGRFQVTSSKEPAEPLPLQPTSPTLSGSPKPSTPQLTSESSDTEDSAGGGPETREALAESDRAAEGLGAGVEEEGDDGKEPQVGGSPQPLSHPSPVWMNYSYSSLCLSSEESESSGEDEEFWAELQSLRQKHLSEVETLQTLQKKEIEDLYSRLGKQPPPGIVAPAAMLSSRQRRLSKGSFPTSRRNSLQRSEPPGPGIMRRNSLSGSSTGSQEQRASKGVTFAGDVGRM
Sequence of Serine/threonine-protein kinase 38 (Homo sapiens) (Q15208 2-465 limits assumed): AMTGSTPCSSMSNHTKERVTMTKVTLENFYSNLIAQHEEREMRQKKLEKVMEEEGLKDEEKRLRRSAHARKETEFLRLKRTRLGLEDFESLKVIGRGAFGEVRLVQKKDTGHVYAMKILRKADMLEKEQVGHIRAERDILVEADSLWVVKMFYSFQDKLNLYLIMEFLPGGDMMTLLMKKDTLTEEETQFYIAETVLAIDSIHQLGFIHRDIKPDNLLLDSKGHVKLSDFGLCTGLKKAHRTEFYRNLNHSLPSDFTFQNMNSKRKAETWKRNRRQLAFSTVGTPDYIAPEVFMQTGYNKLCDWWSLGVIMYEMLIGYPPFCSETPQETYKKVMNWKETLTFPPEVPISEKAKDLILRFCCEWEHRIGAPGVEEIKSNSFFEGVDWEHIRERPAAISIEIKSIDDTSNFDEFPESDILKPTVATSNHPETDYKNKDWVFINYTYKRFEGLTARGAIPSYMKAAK
Sequence of Cyclin-dependent kinase 11B (Homo sapiens) (P21127 whole entry): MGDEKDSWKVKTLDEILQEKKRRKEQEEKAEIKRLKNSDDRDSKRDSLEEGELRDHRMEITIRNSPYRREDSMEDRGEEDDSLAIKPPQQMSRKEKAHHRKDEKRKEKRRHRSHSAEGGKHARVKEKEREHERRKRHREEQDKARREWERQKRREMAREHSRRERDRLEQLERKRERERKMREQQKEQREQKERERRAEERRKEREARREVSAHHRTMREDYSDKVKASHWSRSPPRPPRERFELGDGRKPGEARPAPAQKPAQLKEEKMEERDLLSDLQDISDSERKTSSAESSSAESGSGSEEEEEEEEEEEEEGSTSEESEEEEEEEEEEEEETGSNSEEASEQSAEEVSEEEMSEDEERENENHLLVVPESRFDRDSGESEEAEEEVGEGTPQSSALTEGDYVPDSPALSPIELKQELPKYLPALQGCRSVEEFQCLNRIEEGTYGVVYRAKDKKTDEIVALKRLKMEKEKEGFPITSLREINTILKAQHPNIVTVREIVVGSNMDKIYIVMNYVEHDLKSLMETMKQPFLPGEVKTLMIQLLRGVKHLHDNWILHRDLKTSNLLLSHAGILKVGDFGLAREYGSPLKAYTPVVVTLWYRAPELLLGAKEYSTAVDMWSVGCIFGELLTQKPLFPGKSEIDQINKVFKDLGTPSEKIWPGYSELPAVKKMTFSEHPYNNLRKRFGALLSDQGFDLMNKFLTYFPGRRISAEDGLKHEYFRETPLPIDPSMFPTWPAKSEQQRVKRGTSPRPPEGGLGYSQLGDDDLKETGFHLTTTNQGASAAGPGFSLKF
Sequence of Serine/threonine-protein kinase 26 (Homo sapiens) (Q9P289 2-416 limits assumed): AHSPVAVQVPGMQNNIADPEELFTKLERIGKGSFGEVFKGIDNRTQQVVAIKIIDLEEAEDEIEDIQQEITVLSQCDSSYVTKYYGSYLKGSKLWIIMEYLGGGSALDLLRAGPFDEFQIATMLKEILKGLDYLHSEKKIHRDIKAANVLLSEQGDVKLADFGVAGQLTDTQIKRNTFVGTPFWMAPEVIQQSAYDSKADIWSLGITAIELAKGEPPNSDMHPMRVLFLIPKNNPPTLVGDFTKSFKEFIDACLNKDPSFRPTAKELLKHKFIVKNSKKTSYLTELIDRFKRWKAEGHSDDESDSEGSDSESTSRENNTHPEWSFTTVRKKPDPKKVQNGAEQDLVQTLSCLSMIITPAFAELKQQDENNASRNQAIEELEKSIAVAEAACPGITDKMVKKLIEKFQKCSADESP
Sequence of Wee1-like protein kinase (Homo sapiens) (P30291 whole entry, looked up): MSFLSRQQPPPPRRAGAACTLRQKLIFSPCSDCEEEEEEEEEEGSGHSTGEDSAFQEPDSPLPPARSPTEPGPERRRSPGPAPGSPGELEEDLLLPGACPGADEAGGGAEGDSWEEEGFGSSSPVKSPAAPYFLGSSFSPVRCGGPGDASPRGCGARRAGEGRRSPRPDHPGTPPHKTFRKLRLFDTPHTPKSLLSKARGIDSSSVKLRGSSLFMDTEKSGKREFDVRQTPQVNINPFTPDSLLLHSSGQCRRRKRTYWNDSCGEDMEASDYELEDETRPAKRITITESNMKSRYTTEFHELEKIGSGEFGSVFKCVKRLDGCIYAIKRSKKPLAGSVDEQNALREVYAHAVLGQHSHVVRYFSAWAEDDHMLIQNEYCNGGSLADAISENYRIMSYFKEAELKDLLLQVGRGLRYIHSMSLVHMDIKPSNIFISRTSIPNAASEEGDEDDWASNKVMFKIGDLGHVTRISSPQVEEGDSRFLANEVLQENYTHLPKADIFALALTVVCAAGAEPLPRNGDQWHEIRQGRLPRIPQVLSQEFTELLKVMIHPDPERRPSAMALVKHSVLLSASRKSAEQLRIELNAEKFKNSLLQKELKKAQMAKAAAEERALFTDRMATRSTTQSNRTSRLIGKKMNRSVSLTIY

Structure (SMILES)	inhibition [1] [%]	inhibition at 0.05 µM [2] [%]	inhibition [3] [%]	inhibition [4] [%]	inhibition [5] [%]	inhibition [6] [%]	inhibition [7] [%]	inhibition [8] [%]	inhibition [9] [%]	inhibition [10] [%]	inhibition [11] [%]	inhibition [12] [%]	inhibition at 0.5 µM [13] [%]	inhibition [14] [%]	inhibition [15] [%]	inhibition [16] [%]
CCN1CCN(Cc2ccc(NC(=O)c3ccc(C)c(/C=C/c4cnc5[nH]ccc5c4OC)c3)cc2C(F)(F)F)CC1	8	-14.4	-9.4	6.8	19.2	40.6	20.1	-9.1	-8.8	-9.4	8.7	39.6	36	19.2	20.9	
CCN1CCN(Cc2ccc(NC(=O)c3ccc(C)c(Oc4ccnc5[nH]ccc45)c3)cc2C(F)(F)F)CC1	13.6	18.9	14.2	14.2	30	73.7	7.8	0.1	-4.4	32.1	7.8	40.5	-0.3	28.4	15.4	
CNc1cc(Oc2cc(C(=O)Nc3cc(-n4cnc(C)c4)cc(C(F)(F)F)c3)ccc2C)ncn1																24.1
CNc1cc(Oc2cc(C(=O)Nc3cc(N4CCN(C)CC4)cc(C(F)(F)F)c3)ccc2C)ncn1																2.7

Reference: ChEMBL document CHEMBL5696442, “Discovery of type II inhibitors of TGFβ-activated kinase 1 (TAK1) and mitogen-activated protein kinase kinase kinase kinase 2 (MAP4K2)” (J Med Chem, 2015)
